Source: ChEMBL document CHEMBL3351726 (J Med Chem, 2014)
Residues, ends and D or L forms follow the SMILES beside them.

How the values were obtained:
[1] = Retention time of the compound measured over 15 mins at flow rate of 1 mL/min by HPLC
[2] = Retention time of the compound measured over 30 mins at flow rate of 1 mL/min by HPLC; assay type: physicochemical; settings: 0.5 h
Procedure, shortened: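 Reversed-phase analytical HPLC or LC−MS on a SymmetryShield RP18 column (5 μm, 4.6 × 150 mm). Gradient 10−60% B over 30 min at 1 mL/min; A = 0.1% TFA in water, B = 0.1% TFA in acetonitrile.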

[3] = molecular target: Sodium channel protein type 9 subunit alpha (Homo sapiens, UniProt Q15858); experiment: Inhibition of human Nav1.7 expressed in HEK-293 cells at -130 to -110 mV holding potential by whole-cell voltage clamp analysis; assay type: cell-based, HEK293
[4] = test system: HEK293; experiment: Selectivity ratio of IC50 for rat Nav1.2 expressed in HEK-293 cells to IC50 for human Nav1.7 expressed in HEK-293 cells; assay type: cell-based

Chain of Sodium channel protein type 9 subunit alpha (Q15858 whole entry): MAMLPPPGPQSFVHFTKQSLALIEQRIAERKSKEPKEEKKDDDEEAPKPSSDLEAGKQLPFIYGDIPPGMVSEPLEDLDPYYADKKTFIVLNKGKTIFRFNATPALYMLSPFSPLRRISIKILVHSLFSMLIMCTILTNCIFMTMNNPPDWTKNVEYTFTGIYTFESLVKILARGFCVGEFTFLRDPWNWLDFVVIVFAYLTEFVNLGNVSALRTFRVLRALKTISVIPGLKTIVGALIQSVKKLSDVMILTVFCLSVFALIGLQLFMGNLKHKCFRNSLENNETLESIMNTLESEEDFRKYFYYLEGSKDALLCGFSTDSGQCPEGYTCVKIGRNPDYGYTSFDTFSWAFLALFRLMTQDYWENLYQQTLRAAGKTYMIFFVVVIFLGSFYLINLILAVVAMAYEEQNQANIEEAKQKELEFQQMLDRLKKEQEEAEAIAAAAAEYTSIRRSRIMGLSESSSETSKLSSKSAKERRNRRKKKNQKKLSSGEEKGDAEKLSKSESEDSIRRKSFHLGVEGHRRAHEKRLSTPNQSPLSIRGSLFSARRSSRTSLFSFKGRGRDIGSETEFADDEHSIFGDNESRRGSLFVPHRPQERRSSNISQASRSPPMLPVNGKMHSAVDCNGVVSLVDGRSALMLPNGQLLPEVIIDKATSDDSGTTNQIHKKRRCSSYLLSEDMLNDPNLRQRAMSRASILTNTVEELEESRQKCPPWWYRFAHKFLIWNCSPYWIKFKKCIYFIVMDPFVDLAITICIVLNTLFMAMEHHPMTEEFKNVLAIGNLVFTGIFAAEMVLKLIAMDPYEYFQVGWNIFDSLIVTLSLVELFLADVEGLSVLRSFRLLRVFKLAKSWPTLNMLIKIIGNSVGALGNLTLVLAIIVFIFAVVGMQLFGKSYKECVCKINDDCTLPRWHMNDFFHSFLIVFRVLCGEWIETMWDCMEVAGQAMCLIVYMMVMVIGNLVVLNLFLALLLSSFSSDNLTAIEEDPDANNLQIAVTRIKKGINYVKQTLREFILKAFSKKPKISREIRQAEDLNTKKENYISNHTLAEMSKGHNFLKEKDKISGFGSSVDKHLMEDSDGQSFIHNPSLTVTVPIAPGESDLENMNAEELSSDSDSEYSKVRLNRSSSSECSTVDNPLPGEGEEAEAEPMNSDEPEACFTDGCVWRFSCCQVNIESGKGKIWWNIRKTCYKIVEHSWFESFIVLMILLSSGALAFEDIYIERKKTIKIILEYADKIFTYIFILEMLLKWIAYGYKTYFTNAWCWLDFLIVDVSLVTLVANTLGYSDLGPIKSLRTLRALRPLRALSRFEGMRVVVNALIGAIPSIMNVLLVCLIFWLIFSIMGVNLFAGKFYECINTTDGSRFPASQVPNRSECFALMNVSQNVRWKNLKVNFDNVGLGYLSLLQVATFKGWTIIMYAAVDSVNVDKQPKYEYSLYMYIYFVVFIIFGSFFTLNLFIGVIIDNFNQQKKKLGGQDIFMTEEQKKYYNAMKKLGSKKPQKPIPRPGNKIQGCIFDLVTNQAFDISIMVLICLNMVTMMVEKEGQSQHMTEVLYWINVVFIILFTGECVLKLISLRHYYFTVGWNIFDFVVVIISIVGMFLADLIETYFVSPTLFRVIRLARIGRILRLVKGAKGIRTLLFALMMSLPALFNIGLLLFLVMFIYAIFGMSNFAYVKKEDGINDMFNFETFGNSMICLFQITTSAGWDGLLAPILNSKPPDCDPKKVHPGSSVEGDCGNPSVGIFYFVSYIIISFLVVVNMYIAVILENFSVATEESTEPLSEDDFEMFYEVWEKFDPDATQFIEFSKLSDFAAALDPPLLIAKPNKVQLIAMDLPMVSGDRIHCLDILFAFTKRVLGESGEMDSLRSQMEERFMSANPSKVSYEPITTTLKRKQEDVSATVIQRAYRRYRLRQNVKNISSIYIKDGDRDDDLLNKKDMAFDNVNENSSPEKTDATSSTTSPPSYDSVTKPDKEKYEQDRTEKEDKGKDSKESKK

SMILES	Retention_time [1]	Retention_time [2]	IC50 [3]	Ratio IC50 [4]
CSCC[C@@H]1NC(=O)[C@H](Cc2c[nH]c3ccccc23)NC(=O)[C@H](CCCCN)NC(=O)[C@H](CCC(N)=O)NC(=O)[C@@H](NC(=O)[C@@H](N)Cc2ccc(O)cc2)CSSC[C@@H]2NC(=O)[C@@H]3CSSC[C@@H](C(=O)N[C@@H](CCCCN)C(=O)N[C@@H](CCCCN)C(=O)N[C@@H](CCCCN)C(=O)N[C@@H](CC(C)C)C(=O)N[C@@H](Cc4c[nH]c5ccccc45)C(=O)O)NC(=O)[C@H](Cc4c[nH]c5ccccc45)NC(=O)[C@H](CC(C)C)NC(=O)[C@H](CCCNC(=N)N)NC(=O)[C@H](CSSC[C@H](NC(=O)[C@H]([C@@H](C)O)NC(=O)[C@H](Cc4c[nH]c5ccccc45)NC1=O)C(=O)N[C@@H](CC(=O)O)C(=O)N[C@@H](CCC(=O)O)C(=O)N[C@@H](CCC(=O)O)C(=O)N[C@@H](CCCNC(=N)N)C(=O)N[C@@H](CCCCN)C(=O)N3)NC(=O)[C@H](C(C)C)NC(=O)[C@H](CC(C)C)NC(=O)CNC(=O)[C@H](CCC(=O)O)NC2=O (HELM PEPTIDE1{Y.C.Q.K.W.M.W.T.C.D.E.E.R.K.C.C.E.G.L.V.C.R.L.W.C.K.K.K.L.W}$PEPTIDE1,PEPTIDE1,2:R3-16:R3|PEPTIDE1,PEPTIDE1,9:R3-21:R3|PEPTIDE1,PEPTIDE1,15:R3-25:R3$$$V2.0)	8.66 min	14.78 min	0.293 µM	–
[H][C@]12CSSC[C@@H](C(=O)N[C@@H](CCCCN)C(=O)N[C@@H](CCCCN)C(=O)N[C@@H](CCCCN)C(=O)N[C@@H](CC(C)C)C(=O)N[C@@H](Cc3c[nH]c4ccccc34)C(=O)O)NC(=O)[C@H](Cc3c[nH]c4ccccc34)NC(=O)[C@H](CC(C)C)NC(=O)[C@H](CCCNC(=N)N)NC(=O)[C@]3([H])CSSC[C@]([H])(NC(=O)[C@]([H])([C@@H](C)O)NC(=O)[C@H](Cc4c[nH]c5ccccc45)NC(=O)[C@H](CCSC)NC(=O)[C@H](Cc4c[nH]c5ccccc45)NC(=O)[C@H](CCCCN)NC(=O)[C@H](CCC(N)=O)NC(=O)[C@@H](NC(=O)[C@@H](N)Cc4ccc(O)cc4)CSSC[C@]([H])(NC1=O)C(=O)N[C@@H](CCC(=O)O)C(=O)NCC(=O)N[C@@H](CC(C)C)C(=O)N[C@@H](C(C)C)C(=O)N3)C(=O)N[C@@H](CC(=O)O)C(=O)N[C@@H](CO)C(=O)N[C@@H](C)C(=O)N[C@@H](CCCNC(=N)N)C(=O)N[C@@H](CCCCN)C(=O)N2 (HELM PEPTIDE1{Y.C.Q.K.W.M.W.T.C.D.S.A.R.K.C.C.E.G.L.V.C.R.L.W.C.K.K.K.L.W}$PEPTIDE1,PEPTIDE1,2:R3-16:R3|PEPTIDE1,PEPTIDE1,9:R3-21:R3|PEPTIDE1,PEPTIDE1,15:R3-25:R3$$$V2.0)	9.86 min	16.59 min	–	24
CSCC[C@@H]1NC(=O)[C@H](Cc2c[nH]c3ccccc23)NC(=O)[C@H](CCCCN)NC(=O)[C@H](CCC(N)=O)NC(=O)[C@@H](NC(=O)[C@@H](N)Cc2ccc(O)cc2)CSSC[C@@H]2NC(=O)[C@@H]3CSSC[C@@H](C(=O)N[C@@H](CCCCN)C(=O)N[C@@H](CCCCN)C(=O)N[C@@H](CCCCN)C(=O)N(C)[C@@H](CC(C)C)C(=O)N[C@@H](Cc4c[nH]c5ccccc45)C(=O)O)NC(=O)[C@H](Cc4c[nH]c5ccccc45)NC(=O)[C@H](CC(C)C)NC(=O)[C@H](CCCNC(=N)N)NC(=O)[C@H](CSSC[C@H](NC(=O)[C@H]([C@@H](C)O)NC(=O)[C@H](Cc4c[nH]c5ccccc45)NC1=O)C(=O)N[C@@H](CC(=O)O)C(=O)N[C@@H](CO)C(=O)N[C@@H](C)C(=O)N[C@@H](CCCNC(=N)N)C(=O)N[C@@H](CCCCN)C(=O)N3)NC(=O)[C@H](C(C)C)NC(=O)[C@H](CC(C)C)NC(=O)CNC(=O)[C@H](CCC(=O)O)NC2=O (HELM PEPTIDE1{Y.C.Q.K.W.M.W.T.C.D.S.A.R.K.C.C.E.G.L.V.C.R.L.W.C.K.K.K.[meL].W}$PEPTIDE1,PEPTIDE1,2:R3-16:R3|PEPTIDE1,PEPTIDE1,9:R3-21:R3|PEPTIDE1,PEPTIDE1,15:R3-25:R3$$$V2.0)	9.04 min	15.1 min	–	2.8
CC[C@H](C)[C@H](NC(=O)[C@@H](NC(=O)[C@H](CCCCN)NC(=O)[C@H](CCCCN)NC(=O)[C@@H]1CSSC[C@@H]2NC(=O)[C@H](CCCCN)NC(=O)[C@H](CCCNC(=N)N)NC(=O)[C@H](CCC(=O)O)NC(=O)[C@H](CO)NC(=O)[C@H](CC(=O)O)NC(=O)[C@@H]3CSSC[C@H](NC(=O)[C@H](C(C)C)NC(=O)[C@H](CCSC)NC(=O)CNC(=O)[C@H](CCC(=O)O)NC(=O)[C@H](CSSC[C@H](NC(=O)[C@@H](N)Cc4ccc(O)cc4)C(=O)N[C@@H](CCC(N)=O)C(=O)N[C@@H](CCCCN)C(=O)N[C@@H](Cc4c[nH]c5ccccc45)C(=O)N[C@@H](CCSC)C(=O)N[C@@H](Cc4c[nH]c5ccccc45)C(=O)N[C@@H]([C@@H](C)O)C(=O)N3)NC2=O)C(=O)N[C@@H](CCCNC(=N)N)C(=O)N[C@@H](CC(C)C)C(=O)N[C@@H](Cc2c[nH]c3ccccc23)C(=O)N1)[C@@H](C)CC)C(=O)O	9.44 min	18.47 min	–	2
CC[C@H](C)[C@H](NC(=O)[C@@H](NC(=O)[C@H](CCCCN)NC(=O)[C@H](CCCCN)NC(=O)[C@H](CCCCN)NC(=O)[C@@H]1CSSC[C@@H]2NC(=O)[C@H](CCCCN)NC(=O)[C@H](CCCNC(=N)N)NC(=O)[C@H](C)NC(=O)[C@H](CO)NC(=O)[C@H](CC(=O)O)NC(=O)[C@@H]3CSSC[C@H](NC(=O)[C@H](C(C)C)NC(=O)[C@H](CC(C)C)NC(=O)CNC(=O)[C@H](CCC(=O)O)NC(=O)[C@H](CSSC[C@H](NC(=O)[C@@H](N)Cc4ccc(O)cc4)C(=O)N[C@@H](CCC(N)=O)C(=O)N[C@@H](CCCCN)C(=O)N[C@@H](Cc4c[nH]c5ccccc45)C(=O)N[C@@H](CCSC)C(=O)N[C@@H](Cc4c[nH]c5ccccc45)C(=O)N[C@@H]([C@@H](C)O)C(=O)N3)NC2=O)C(=O)N[C@@H](CCCNC(=N)N)C(=O)N[C@@H](CC(C)C)C(=O)N[C@@H](Cc2c[nH]c3ccccc23)C(=O)N1)C(C)C)C(=O)O (HELM PEPTIDE1{Y.C.Q.K.W.M.W.T.C.D.S.A.R.K.C.C.E.G.L.V.C.R.L.W.C.K.K.K.V.I}$PEPTIDE1,PEPTIDE1,2:R3-16:R3|PEPTIDE1,PEPTIDE1,9:R3-21:R3|PEPTIDE1,PEPTIDE1,15:R3-25:R3$$$V2.0)	9 min	14.79 min	0.004 µM	–
CSCC[C@@H]1NC(=O)[C@H](Cc2c[nH]c3ccccc23)NC(=O)[C@H](CCCCN)NC(=O)[C@H](CCC(N)=O)NC(=O)[C@@H](NC(=O)[C@@H](N)Cc2ccc(O)cc2)CSSC[C@@H]2NC(=O)[C@@H]3CSSC[C@@H](C(=O)N[C@@H](CCCCN)C(=O)N[C@@H](CCCCN)C(=O)N[C@@H](CCCCN)C(=O)N[C@@H](CC(C)C)C(=O)N[C@@H](Cc4c[nH]c5ccccc45)C(=O)O)NC(=O)[C@H](Cc4c[nH]c5ccccc45)NC(=O)[C@H](CC(C)C)NC(=O)[C@H](CCC(=O)O)NC(=O)[C@H](CSSC[C@H](NC(=O)[C@H]([C@@H](C)O)NC(=O)[C@H](Cc4c[nH]c5ccccc45)NC1=O)C(=O)N[C@@H](CC(=O)O)C(=O)N[C@@H](CO)C(=O)N[C@@H](CCC(=O)O)C(=O)N[C@@H](CCCNC(=N)N)C(=O)N[C@@H](CCCCN)C(=O)N3)NC(=O)[C@H](C(C)C)NC(=O)[C@H](Cc1ccc(O)cc1)NC(=O)CNC(=O)[C@H](CCC(=O)O)NC2=O	9.09 min	14.36 min	> 3 µM	–
CC[C@H](C)[C@H](NC(=O)[C@](C)(CC(C)C)NC(=O)[C@H](CCCCN)NC(=O)[C@H](CCCCN)NC(=O)[C@H](CCCCN)NC(=O)[C@@H]1CSSC[C@@H]2NC(=O)[C@H](CCCCN)NC(=O)[C@H](CCCNC(=N)N)NC(=O)[C@H](C)NC(=O)[C@H](CO)NC(=O)[C@H](CC(=O)O)NC(=O)[C@@H]3CSSC[C@H](NC(=O)[C@H](C(C)C)NC(=O)[C@H](CC(C)C)NC(=O)CNC(=O)[C@H](CCC(=O)O)NC(=O)[C@H](CSSC[C@H](NC(=O)[C@@H](N)Cc4ccc(O)cc4)C(=O)N[C@@H](CCC(N)=O)C(=O)N[C@@H](CCCCN)C(=O)N[C@@H](Cc4c[nH]c5ccccc45)C(=O)N[C@@H](CCSC)C(=O)N[C@@H](Cc4c[nH]c5ccccc45)C(=O)N[C@@H]([C@@H](C)O)C(=O)N3)NC2=O)C(=O)N[C@@H](CCCNC(=N)N)C(=O)N[C@@H](CC(C)C)C(=O)N[C@@H](Cc2c[nH]c3ccccc23)C(=O)N1)C(=O)O (HELM PEPTIDE1{Y.C.Q.K.W.M.W.T.C.D.S.A.R.K.C.C.E.G.L.V.C.R.L.W.C.K.K.K.[CC(C)C[C@](C)(N[*:1])C(=O)[*:2]].I}$PEPTIDE1,PEPTIDE1,2:R3-16:R3|PEPTIDE1,PEPTIDE1,9:R3-21:R3|PEPTIDE1,PEPTIDE1,15:R3-25:R3$$$V2.0)	9.03 min	14.87 min	–	34.2
[H][C@]12CSSC[C@@H](C(=O)N[C@@H](CCCCN)C(=O)N[C@@H](CCCCN)C(=O)N[C@@H](CCCCN)C(=O)N[C@H](C(=O)N[C@@H](CC(C)C)C(=O)N[C@@H](Cc3c[nH]c4ccccc34)C(=O)O)[C@@H](C)CC)NC(=O)[C@H](Cc3c[nH]c4ccccc34)NC(=O)[C@H](CC(C)C)NC(=O)[C@H](CCCNC(=N)N)NC(=O)[C@]3([H])CSSC[C@]([H])(NC(=O)[C@]([H])([C@@H](C)O)NC(=O)[C@H](Cc4c[nH]c5ccccc45)NC(=O)[C@H](CCSC)NC(=O)[C@H](Cc4c[nH]c5ccccc45)NC(=O)[C@H](CCCCN)NC(=O)[C@H](CCC(N)=O)NC(=O)[C@@H](NC(=O)[C@@H](N)Cc4ccc(O)cc4)CSSC[C@]([H])(NC1=O)C(=O)N[C@@H](CCC(=O)O)C(=O)NCC(=O)N[C@@H](CC(C)C)C(=O)N[C@@H](C(C)C)C(=O)N3)C(=O)N[C@@H](CC(=O)O)C(=O)N[C@@H](CO)C(=O)N[C@@H](C)C(=O)N[C@@H](CCCNC(=N)N)C(=O)N[C@@H](CCCCN)C(=O)N2 (HELM PEPTIDE1{Y.C.Q.K.W.M.W.T.C.D.S.A.R.K.C.C.E.G.L.V.C.R.L.W.C.K.K.K.I.L.W}$PEPTIDE1,PEPTIDE1,2:R3-16:R3|PEPTIDE1,PEPTIDE1,9:R3-21:R3|PEPTIDE1,PEPTIDE1,15:R3-25:R3$$$V2.0)	9.05 min	15.88 min	–	33
